In ChEMBL document CHEMBL5058577, “EUbOPEN Chemogenomics Library 2 (Multiplex)” (2022):

System: HEK-293T
Experiment: Multiplex assay against HEK293T
Type: toxicity, cell-based
Settings: human
How it was run: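 On a CQ1 microscope at 37°C and 5% CO2, live cells were imaged after compound addition. They had been stained at seeding with Hoechst33342, BioTracker Green Microtubule Cytoskeleton Dye, MitoTracker Red and Annexin V Alexa Fluor 680. CellPathfinder machine-learning gating assigned cells to Hoechst high-intensity objects or normal cells, normal cells to healthy, pyknosed or fragmented nuclei, and pyknosed cells to mitotic or apoptotic. Tubulin, mitochondrial-mass and membrane-permeability phenotypes are per cents of healthy-nucleus cells.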

[1] = 12 h, 1 µM, compound concentration 1 uM, replicate 1
[2] = 12 h, 1 µM, compound concentration 1 uM, replicate 2
[3] = 12 h, 10 µM, compound concentration 10 uM, replicate 1
[4] = 12 h, 10 µM, compound concentration 10 uM, replicate 2
[5] = 24 h, 1 µM, compound concentration 1 uM, replicate 1
[6] = 24 h, 1 µM, compound concentration 1 uM, replicate 2
[7] = 24 h, 10 µM, compound concentration 10 uM, replicate 1
[8] = 24 h, 10 µM, compound concentration 10 uM, replicate 2
[9] = 48 h, 1 µM, compound concentration 1 uM, replicate 1
[10] = 48 h, 1 µM, compound concentration 1 uM, replicate 2
[11] = 48 h, 10 µM, compound concentration 10 uM, replicate 1
[12] = 48 h, 10 µM, compound concentration 10 uM, replicate 2

**Q.** `Cc1cnc(-c2cc(N3CCN(C(=O)CCS(C)(=O)=O)CC3)ncc2Cl)c(C)c1` was tested. Which “Population Apoptotic (%)” value [1] did it give?
**A.** 29%

**Q.** What about the “Population Fragmented Nuclei (%)” value [1] of the same compound?
**A.** 6%

**Q.** What about the “Population Healthy Nuclei (%)” value [1] of the same compound?
**A.** 76%

**Q.** And the “Population Hoechst High Intensity Objects (%)” value [1]?
**A.** 4%

**Q.** And the “Population Membrane Permeable-Phenotype (%)” value [1]?
**A.** 0%

**Q.** What about the “Population Mitochondria Different-Phenotype (%)” value [1] of the same compound?
**A.** 50%

**Q.** What about the “Population Mitotic Cells (%)” value [1] of the same compound?
**A.** 70%

**Q.** What about the “Population Normal (%)” value [1] of the same compound?
**A.** 95%

**Q.** What about the “Population Pyknosed Nuclei (%)” value [1] of the same compound?
**A.** 16%

**Q.** And the “Population Tubulin-Different-Phenotype (%)” value [1]?
**A.** 33%

**Q.** What about the “Total Cell Count” value [1] of the same compound?
**A.** 276

**Q.** What about the “Population Apoptotic (%)” value [2] of the same compound?
**A.** 42%

**Q.** And the “Population Healthy Nuclei (%)” value [2]?
**A.** 75%

**Q.** What about the “Population Hoechst High Intensity Objects (%)” value [2] of the same compound?
**A.** 9%

**Q.** And the “Population Mitochondria Different-Phenotype (%)” value [2]?
**A.** 69%

**Q.** What about the “Population Mitotic Cells (%)” value [2] of the same compound?
**A.** 57%

**Q.** And the “Population Normal (%)” value [2]?
**A.** 90%

**Q.** What about the “Population Pyknosed Nuclei (%)” value [2] of the same compound?
**A.** 17%

**Q.** And the “Population Tubulin-Different-Phenotype (%)” value [2]?
**A.** 24%

**Q.** And the “Total Cell Count” value [2]?
**A.** 294

**Q.** And the “Population Apoptotic (%)” value [3]?
**A.** 42%

**Q.** What about the “Population Fragmented Nuclei (%)” value [3] of the same compound?
**A.** 7%

**Q.** And the “Population Healthy Nuclei (%)” value [3]?
**A.** 82%

**Q.** What about the “Population Hoechst High Intensity Objects (%)” value [3] of the same compound?
**A.** 10%

**Q.** What about the “Population Membrane Permeable-Phenotype (%)” value [3] of the same compound?
**A.** 0%

**Q.** And the “Population Mitochondria Different-Phenotype (%)” value [3]?
**A.** 47%

**Q.** What about the “Population Mitotic Cells (%)” value [3] of the same compound?
**A.** 57%

**Q.** And the “Population Normal (%)” value [3]?
**A.** 89%

**Q.** What about the “Population Pyknosed Nuclei (%)” value [3] of the same compound?
**A.** 10%

**Q.** And the “Population Tubulin-Different-Phenotype (%)” value [3]?
**A.** 40%

**Q.** What about the “Total Cell Count” value [3] of the same compound?
**A.** 409

**Q.** What about the “Population Apoptotic (%)” value [4] of the same compound?
**A.** 45%

**Q.** And the “Population Healthy Nuclei (%)” value [4]?
**A.** 75%

**Q.** And the “Population Hoechst High Intensity Objects (%)” value [4]?
**A.** 7%

**Q.** What about the “Population Mitochondria Different-Phenotype (%)” value [4] of the same compound?
**A.** 70%

**Q.** And the “Population Mitotic Cells (%)” value [4]?
**A.** 54%

**Q.** What about the “Population Normal (%)” value [4] of the same compound?
**A.** 92%

**Q.** And the “Population Pyknosed Nuclei (%)” value [4]?
**A.** 17%

**Q.** And the “Population Tubulin-Different-Phenotype (%)” value [4]?
**A.** 39%

**Q.** And the “Total Cell Count” value [4]?
**A.** 288

**Q.** What about the “Population Apoptotic (%)” value [5] of the same compound?
**A.** 36%

**Q.** And the “Population Fragmented Nuclei (%)” value [5]?
**A.** 8%

**Q.** And the “Population Healthy Nuclei (%)” value [5]?
**A.** 78%

**Q.** What about the “Population Hoechst High Intensity Objects (%)” value [5] of the same compound?
**A.** 2%

**Q.** What about the “Population Membrane Permeable-Phenotype (%)” value [5] of the same compound?
**A.** 1%

**Q.** And the “Population Mitochondria Different-Phenotype (%)” value [5]?
**A.** 30%

**Q.** What about the “Population Mitotic Cells (%)” value [5] of the same compound?
**A.** 63%

**Q.** And the “Population Normal (%)” value [5]?
**A.** 97%

**Q.** And the “Population Pyknosed Nuclei (%)” value [5]?
**A.** 12%

**Q.** What about the “Population Tubulin-Different-Phenotype (%)” value [5] of the same compound?
**A.** 21%

**Q.** What about the “Total Cell Count” value [5] of the same compound?
**A.** 368

**Q.** What about the “Population Apoptotic (%)” value [6] of the same compound?
**A.** 40%

**Q.** What about the “Population Fragmented Nuclei (%)” value [6] of the same compound?
**A.** 7%

**Q.** What about the “Population Healthy Nuclei (%)” value [6] of the same compound?
**A.** 83%

**Q.** And the “Population Hoechst High Intensity Objects (%)” value [6]?
**A.** 6%

**Q.** And the “Population Membrane Permeable-Phenotype (%)” value [6]?
**A.** 0%

**Q.** And the “Population Mitochondria Different-Phenotype (%)” value [6]?
**A.** 36%

**Q.** And the “Population Mitotic Cells (%)” value [6]?
**A.** 60%

**Q.** What about the “Population Normal (%)” value [6] of the same compound?
**A.** 93%

**Q.** What about the “Population Pyknosed Nuclei (%)” value [6] of the same compound?
**A.** 9%

**Q.** And the “Population Tubulin-Different-Phenotype (%)” value [6]?
**A.** 13%

**Q.** And the “Total Cell Count” value [6]?
**A.** 413

**Q.** And the “Population Apoptotic (%)” value [7]?
**A.** 33%

**Q.** And the “Population Fragmented Nuclei (%)” value [7]?
**A.** 15%

**Q.** And the “Population Healthy Nuclei (%)” value [7]?
**A.** 76%

**Q.** And the “Population Hoechst High Intensity Objects (%)” value [7]?
**A.** 5%

**Q.** And the “Population Membrane Permeable-Phenotype (%)” value [7]?
**A.** 0%

**Q.** And the “Population Mitochondria Different-Phenotype (%)” value [7]?
**A.** 29%

**Q.** And the “Population Mitotic Cells (%)” value [7]?
**A.** 66%

**Q.** What about the “Population Normal (%)” value [7] of the same compound?
**A.** 94%

**Q.** And the “Population Pyknosed Nuclei (%)” value [7]?
**A.** 8%

**Q.** And the “Population Tubulin-Different-Phenotype (%)” value [7]?
**A.** 31%

**Q.** And the “Total Cell Count” value [7]?
**A.** 550

**Q.** And the “Population Apoptotic (%)” value [8]?
**A.** 51%

**Q.** What about the “Population Fragmented Nuclei (%)” value [8] of the same compound?
**A.** 7%

**Q.** And the “Population Healthy Nuclei (%)” value [8]?
**A.** 80%

**Q.** What about the “Population Mitochondria Different-Phenotype (%)” value [8] of the same compound?
**A.** 47%

**Q.** And the “Population Mitotic Cells (%)” value [8]?
**A.** 48%

**Q.** And the “Population Pyknosed Nuclei (%)” value [8]?
**A.** 12%

**Q.** What about the “Population Tubulin-Different-Phenotype (%)” value [8] of the same compound?
**A.** 22%

**Q.** What about the “Total Cell Count” value [8] of the same compound?
**A.** 392

**Q.** What about the “Population Apoptotic (%)” value [9] of the same compound?
**A.** 27%

**Q.** What about the “Population Fragmented Nuclei (%)” value [9] of the same compound?
**A.** 17%

**Q.** What about the “Population Healthy Nuclei (%)” value [9] of the same compound?
**A.** 76%

**Q.** What about the “Population Hoechst High Intensity Objects (%)” value [9] of the same compound?
**A.** 1%

**Q.** What about the “Population Membrane Permeable-Phenotype (%)” value [9] of the same compound?
**A.** 1%

**Q.** And the “Population Mitochondria Different-Phenotype (%)” value [9]?
**A.** 17%

**Q.** And the “Population Mitotic Cells (%)” value [9]?
**A.** 72%

**Q.** What about the “Population Normal (%)” value [9] of the same compound?
**A.** 98%

**Q.** And the “Population Pyknosed Nuclei (%)” value [9]?
**A.** 6%

**Q.** What about the “Population Tubulin-Different-Phenotype (%)” value [9] of the same compound?
**A.** 10%

**Q.** What about the “Total Cell Count” value [9] of the same compound?
**A.** 718

**Q.** And the “Population Apoptotic (%)” value [10]?
**A.** 34%

**Q.** What about the “Population Fragmented Nuclei (%)” value [10] of the same compound?
**A.** 14%

**Q.** And the “Population Healthy Nuclei (%)” value [10]?
**A.** 78%

**Q.** And the “Population Hoechst High Intensity Objects (%)” value [10]?
**A.** 2%

**Q.** And the “Population Membrane Permeable-Phenotype (%)” value [10]?
**A.** 0%

**Q.** And the “Population Mitochondria Different-Phenotype (%)” value [10]?
**A.** 22%

**Q.** What about the “Population Mitotic Cells (%)” value [10] of the same compound?
**A.** 65%

**Q.** What about the “Population Normal (%)” value [10] of the same compound?
**A.** 97%

**Q.** And the “Population Tubulin-Different-Phenotype (%)” value [10]?
**A.** 6%

**Q.** What about the “Total Cell Count” value [10] of the same compound?
**A.** 595

**Q.** And the “Population Apoptotic (%)” value [11]?
**A.** 25%

**Q.** What about the “Population Fragmented Nuclei (%)” value [11] of the same compound?
**A.** 14%

**Q.** What about the “Population Healthy Nuclei (%)” value [11] of the same compound?
**A.** 78%

**Q.** What about the “Population Hoechst High Intensity Objects (%)” value [11] of the same compound?
**A.** 4%

**Q.** What about the “Population Membrane Permeable-Phenotype (%)” value [11] of the same compound?
**A.** 0%

**Q.** And the “Population Mitochondria Different-Phenotype (%)” value [11]?
**A.** 23%

**Q.** What about the “Population Mitotic Cells (%)” value [11] of the same compound?
**A.** 74%

**Q.** What about the “Population Normal (%)” value [11] of the same compound?
**A.** 95%

**Q.** What about the “Population Pyknosed Nuclei (%)” value [11] of the same compound?
**A.** 7%

**Q.** And the “Population Tubulin-Different-Phenotype (%)” value [11]?
**A.** 17%

**Q.** What about the “Total Cell Count” value [11] of the same compound?
**A.** 753

**Q.** What about the “Population Apoptotic (%)” value [12] of the same compound?
**A.** 36%

**Q.** What about the “Population Healthy Nuclei (%)” value [12] of the same compound?
**A.** 77%

**Q.** And the “Population Hoechst High Intensity Objects (%)” value [12]?
**A.** 3%

**Q.** What about the “Population Mitochondria Different-Phenotype (%)” value [12] of the same compound?
**A.** 32%

**Q.** And the “Population Mitotic Cells (%)” value [12]?
**A.** 63%

**Q.** What about the “Population Normal (%)” value [12] of the same compound?
**A.** 96%

**Q.** And the “Population Pyknosed Nuclei (%)” value [12]?
**A.** 8%

**Q.** And the “Population Tubulin-Different-Phenotype (%)” value [12]?
**A.** 15%

**Q.** What about the “Total Cell Count” value [12] of the same compound?
**A.** 576
